Results as given in the EternaBench riboswitch data.

Test system: MS2 coat protein
Experiment: apparent Kd, MS2 coat protein; higher = weaker binding; RNA-MaP array; FMN 200 µM where present
Outline: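 The titrant was SNAP-549-labelled MS2 coat protein, run from 0.7 or 1.5 nM in doubling steps to 3 µM. It was applied to designs transcribed by stalled E. coli RNA polymerase on Illumina sequencing-chip clusters, without ligand first and then with constant ligand, in 100 mM Tris-HCl pH 7.5, 80 mM KCl, 4 mM MgCl2, BSA, DTT, yeast tRNA and Tween-20. The apparent Kd is the median of filtered per-cluster binding-curve fits, with green signal normalised to red-channel RNA signal and control-cluster median Fmax.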

[1] = designed as: OFF switch for flavin mononucleotide, no ligand
[2] = ligand present: flavin mononucleotide, designed as: OFF switch for flavin mononucleotide
[3] = designed as: ON switch for flavin mononucleotide, no ligand
[4] = ligand present: flavin mononucleotide, designed as: ON switch for flavin mononucleotide

Sequence	apparent Kd [1] [nM]	apparent Kd [2] [nM]	apparent Kd [3] [nM]	apparent Kd [4] [nM]
UUUAAUUUAAUUAAGAUCACAUGAGGAUCACCCAUGUAAUUAUAGGAUAUCAGCUCGUUUAGAGCUGAGAAGGAUAAUUACAUA	78.9	53.4		
AGUUAAUAUCGAGGAUAUGUCUAGACACAUGAGGAUCACCCAUGUAUGUGUAUAGAAGGCGAAAUUAAAAGCAUGUUACAUGCA			31.1	19.5
GUUAUUAUUAGUUCAUACUAUAAGAUAGAAGGUGAAUAAUUGACAUGAGGAUCACCCAUGUAAUUCAAGGAUAUGUAGAUACUC			32	17.6
GGAACGCUUGACAUGAGGAUCACCCAUGUUAGAUUGUUAUGUCAGGAUAUAGUCUAGAAACUAGACUAGAAGGGAUAUGUUUCU			428	87.7
GUAGCCGACCAGAAGGGUGACAUGAGGAUCACCCAUGUAGAUGUGUUCCCGCUUGGGAGCCGUCCACAGGAUAUGGUUGGUUAU			54.1	38.3
UUCGGUGAAGGAUAUAGGGCUCGGUACAUGAGGAUCACCCAUGUUGCUUUAUGUUCCACCCUAGAAGGUUAUCACC	417	370		
GCUCUAUGCUAGAAGGCGUGAAACAUGAGGAUCACCCAUGUCAAAGACGUGAGGAUAUAGCAUAGAGCAAAAGUGCGAAAGCAC			5.49	5.29
GUGUAGACAGGAUAUGCUUUGAGCAUAUGAGAGUAUGCUCUACAUGAGGAUCACCCAUGUAGAAGGGUCUACAC	11.9	12.5		
AAAAAACAUGAGGAUCACCCAUGUAAGGAUAUGCAAAAAAAAAAAAAAAAAAAAAAAAGCAGAAGGUACAAAAA	34.2	62		
GCUGUCGUAUGAGGAUAUGGUCACCUUUGGUGACCAGAAGGCAUGUCAAUAGACAUGAGGAUCACCCAUGUAGUAAAGACAGCA			391	39.4
GGUUACACAGGAUAUACAUGAGGAUCACCCAUGUCGAGCCGACCCGGAUGCACCUAAAGUAGAAGGGUGAGCUG	21.8	22.7		
UGCGAACAGGCUAACAUGAGGAUCACCCAUGUGGACUCAUGGUAGGAUAUCGGGAAGGAGGAAACCGAGAAGGGCCGGUGAGCC			848	372
UUUUAACAUGAGGAUCACCCAUGUGAGGAUAUCGAAAUUUAUAUUAAUAUUAUUAUUUCGAGAAGGCACAUUUU	136	137		
UUCAAGGGUUGAGGAUAUCCCGGUUGUGUCCUCAUCCGCCAAGGUACAUGAGGAUCACCCAUGUGGGAGAAGGCAAUACUAGAG	130	182		
GUAAUUUAUAGAGGAUAUUGACAUGAGGAUCACCCAUGUAUUUGGGAGUGUUCACUGAAUUCUUACGAGAAGGCUAUAAAAUAC	307	213		
AGCGUACAAGCUGACAUGAGGAUCACCCAUGUGGUCUCAUGCGAGGAUAUCGGGAAGGAGGAUUCCGAGAAGGUGCGGUGAGCC			275	44.9
GACUGCUGAGGAUAUACAUGAGGAUCACCCAUGUGCUUCAGUAUCGAAAGAUGCAUGGGUAGAAGGUGGUAGUC	70.6	54.4		
GGCAAAUGAGCAGGAUAUACAGUACAUGCCUAAUGGACUCACGCACAUGAGGAUCACCCAUGUACGUAGAAGGGCUCCGAGGAG	15.2	19.1		
AGCCAACAUGAGGAUCACCCAUGUCUACAGGAUUAAGGAUAUGGGCAGGGCUUCCCUGCACUAGAAGGUGAUCGAA			153	214
CAGCGGAGCCUAGGAUAUGCGACAUGAGGAUCACCCAUGUACGCCAAAACGUCACCAUGGGUCUCGCAGAAGGAGGAAACACUG	54.7	24.3		
GACAUGAGGAUCACCCAUGUCCCUCCAGAAGGCUGGCGCGCGAAACCUAUAUCGGUUCCGGGCACAGAGGAUAUGGGCGGUUGG			199	27.2
UUUUACAUAGGAUAUAGUUUGUUGUACAUGAGGAUCACCCAUGUUGUUGGUUGUGCUGUUCUAGAAGGAUGUUUCU	44.4	33.8		
GAUUUCGCAUGAGGAUAUGCUCGCAUUUCAAGAGCAGAAGGUAUGUCUUUAGACAUGAGGAUCACCCAUGUAGUUAAGAUUGAA			24.3	14.7
CUGCUUCGCUAAGGAUAUCACAUUGUCGAUCUGCGUGCAGCCUCCUGACAUGAGGAUCACCCAUGUGAGAAGGUAGACGACGUG	19.4	22.5		
GCAAAGCCUGACAUGAGGAUCACCCAUGUUAGAUUGUUAUGUCAGGAUAUUGUCUAGCAACUAGACAAGAAGGGAUGCUUUGCC			603	50.9
GAUUGAACCCAGAAGGCAUGAUCCACAUGAGGAUCACCCAUGUCGGUGAUGAGGAUAUGGCAUCGUCGCGCAGGGCACUAAUGA			590	119
CUUUUGUGAGGAUAUGUGGCUUCGAUCGUGAGAUCGAGGCUACAGAAGGCACAUGAGGAUCACCCAUGUUCCUC	60.4	777		
GGUCCACAUGAGGAUCACCCAUGUCAGGAUAUACACGGCACAAUAAUAAGUGCCACCCGUAGAAGGGACGCUGG	14.8	37.6		

Sequence	apparent Kd [1] [nM]	apparent Kd [2] [nM]	apparent Kd [3] [nM]	apparent Kd [4] [nM]
GUCCCACAUGAGGAUCACCCAUGUGAGGAUAUGGAUUCGCUGGCCGUAGCCAGUGGAUCCAGAAGGCGCAUGAU	19.6	26.5		
CCACGUCACAUGAACAUGAGGAUCACCCAUGUAACUAGACAUGAGGAUAUGGAUCCUAAUUGGAUCCAGAAGGCAUGGACGUGG			168	29.2
ACGUUUUUUGAGGAUAUGCGACGUUUUUUCGUCGUAGAAGGCGAUACAUGAGGAUCACCCAUGUUUAUGGGCAU	126	174		
AAUAAAAUGAUGUUACAUGAGGAUCACCCAUGUAAGUGAUGGAGAAGGUCCCACGACUUGGGCGGGAAGGAUAUUCAGAGCAUA			16.8	10.3
CGAUAGGACAGAGGAUAUACACAUGAGGAUCACCCAUGUAAUUACAAUUCUUAAGAUUCAAACAUGUAGAAGGCUGUCCUAUCG	35.9	13.1		
UACUUACGAGGAUAUCGAUUGUGGUACAUGAGGAUCACCCAUGUAUGUGAUAUUGUAUUUCGAGAAGGCGUUCAGU	25.8	21.7		
UAUAUAUAGUAAGGAUAUGUAUUUAAUUUAUAAACAGAAGGUACUGACAUGAGGAUCACCCAUGUUUUAGUGUGGGCAUGUAGA	97.9	147		
GCCACGUCAGGAUAUCUGAUGUCUAACUUCGGUUAGACAUCAGAGAAGGGACAUGAGGAUCACCCAUGUGGCAA	264	177		
AGUAAGAUGCAGAAGGUGUUAGCUAGAGCUACGACAUGAGGAUCACCCAUGUACUAGAAACAGUACAAGGAUAUGCAUCUUACG			16.6	6.47
AUUUAUGGCCAGAAGGACAUGAGGAUCACCCAUGUAGGAUAUGGACGAUUUUGCUCGGCGGUUCGUUUAGGAAUCACCGGUGGU			7.88	6.38
UUUUUCUCAGGAUAUACAUGAGGAUCACCCAUGUAUAUUGAAGAUAAUACAUGGGAAUGUAGAAGGGAGCUCAU	109	115		
GUAGCAUAGACAGGAUAUCUAUACCCGAAAGGGACAUGAGGAUCACCCAUGUUGCGAAAGCGGUGGGAGAAGGGUCUAUGCUAC			25.4	6.04
CCAUGACAAAGUCAUGGUUAACGAACAUGAGGAUCACCCAUGUAGGAUAUGCUACUCAAAGAGUAGCAGAAGGACAUGUGCCUU	34.3	259		
GUUUAUUUACAGAAGGUGUUUUACAUGAGGAUCACCCAUGUUUAAAGGUAUAAAGAAUUUAUUUACAAGGAUAUGUACAAUUUU			34.1	22.1
GAGCUCAAUGAGAAGGGUUACAUGAGGAUCACCCAUGUCGACCUUGGCGUAACAGGAUAUCAUCGGGCUCAGUGCGUUGACCCA	24.9	108		
AUCAGCUCGUCAGGAUAUACGUAACUGCGUCAGCAGUGUGGUAAGAUCACAUGAGGAUCACCCAUGUAGAAGGGACGAGCUGAU		529		
CCAGCGUAUGUGAGGAUAUGCUGGUCCUUGGAUCAGCAGAAGGCACAUGAGGAUCACCCAUGUGAGAGCGUUGG	25.7	197		
UAAAAGGAAGGAUAUACACUUCAAAACCUCAUGUGACUUUCACAUGAGGAUCACCCAUGUAGAAGGUCCAAGGC	24	33.9		
GGGAGACAUGAGGAUCACCCAUGUGAAAACGUGUGAGGAUAUGUAUGGAAACCAUACUGUACAGAAGGCACUUGUC			53.8	41
AAACUAGUAGAGGAUAUUCCAGGCAGUGUUUGAGAAGAAGGCUACACAUGAGGAUCACCCAUGUGGCCUGGUGG	13.6	17.1		
GGUUGUUAUGACAGCGAGUGUUAGAGAAGGUACAUGAGGAUCACCCAUGUACGUGAUCUUGCGAGUAAGGAUAUCUGUUAUUCA	5.65	5.83		
GACGGAUGUAUAGGAUAUGCUGAGGAAUACUCAGCAGAAGGAUACAUGAGGAUCACCCAUGUAACCGUCAAUAAUAAUAAUAAU	15.7	29.9		
UAAUAGUGAGGAUAUACAGAAUCUGGGUCCCGCGUGUUGAGACAUGAGGAUCACCCAUGUAGAAGGCACAAAAU	108	42.5		
GGGAGGGAUACAGGAUAUAUGACAUGAGGAUACAUGAGACAUACAAACAUGAGGAUCACCCAUGUAUAGAAGGGUAAGGGAGGG	173	240		
CAGCGAAAGCUGAAUCUGUAGAGAGAGGAUAUACAAGAAUAAAUCCAUACAUGAGGAUCACCCAUGUAGAAGGCUCUCUACAGU	7.41	26.6		
GUUUUACAUGAGGAUCACCCAUGUGAGGAUAUAUUGUUAUUUUUGAUAUUUUUUGGUGGUAGAAGGCGCGUGAU	36.4	32.7		
UUGAGGUCAGGAUAUGCAUGGCGGGACUUGCGUCGUGGCGUGCAGAAGGGACAUGAGGAUCACCCAUGUGGAGC	75.2	211		
